The source made the active and inactive calls. The rule behind the calls is not given here.
How the values were obtained:
[1] = target: Aldo-keto reductase family 1 member B1 (Bos taurus, UniProt P16116); experiment: Inhibition of bovine lens ALR2; design: species or system Lens of camera-type eye
In short: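 ALR2 was purified from bovine lens by DE-52 ion exchange and Matrex Orange A affinity chromatography (0.8 U/mg). Assay at 37 °C with 4.67 mM D,L-glyceraldehyde and 0.11 mM NADPH in 0.25 M sodium phosphate pH 6.8, 0.38 M ammonium sulfate and 0.5 mM EDTA, with 1% (v/v) DMSO. IC50 was fitted by nonlinear one-site competition on log dose-inhibition curves from ≥7 concentrations; 95% confidence limits given.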

[2] = test system: Brain; experiment: Antioxidant activity against FeCl3/ascorbic acid-induced lipid peroxidation in rat brain homogenate at 100 uM by TBARS assay; type: functional, tissue-based
In short: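 Fresh rat brain homogenised 10% (w/v) in phosphate buffer pH 7.4. Homogenate was incubated with 20 µM FeCl3 and 100 µM ascorbic acid (final) plus compound (100 uM) or α-tocopherol for 30 min at 37 °C. Thiobarbituric acid/HCl was added, then boiling, n-butanol extraction and A532 read. Values are nmol MDA/10 mg wet tissue from a tetramethoxypropane standard curve; mean ± S.E.M., ≥2 determinations in triplicate.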

[3] = target: Aldo-keto reductase family 1 member B1 (Bos taurus) (UniProt P16116); experiment: Inhibition of bovine lens ALR2 at 25 uM; conditions: Lens of camera-type eye

Row | Compound | IC50 [1] | inhibition [3] | Activity [2]
1 | O=C(O)CN1C(=O)S/C(=C\C=C\c2ccc(C(F)(F)F)cc2)C1=O | 300 nM | – | Active
2 | COc1ccc(/C=C/C=C2/SC(=O)NC2=O)cc1 | – | 51% | –
3 | O=C(O)CN1C(=O)/C(=C\c2ccc(OCc3ccccc3)cc2)S/C1=N\c1ccccc1 | 4900 nM | – | –
4 | Cc1ccc(/C=C/C=C2/SC(=O)NC2=O)cc1 | – | 46% | –
5 | O=C1NC(=O)/C(=C/C=C/c2ccc(C(F)(F)F)cc2)S1 | – | 65% | –
6 | COc1ccc(/C=C/c2ccc(/C=C3\SC(=O)NC3=O)cc2)cc1 | – | inactive | –
7 | O=C1NC(=O)/C(=C/c2ccc(/C=C/c3ccc(C(F)(F)F)cc3)cc2)S1 | – | 29% | –
8 | O=C1NC(=O)/C(=C\C=C\c2ccccc2)S1 | – | 31% | –
9 | O=C(O)CN1C(=O)/C(=C\c2ccc(Oc3ccccc3)cc2)S/C1=N\c1ccccc1 | 4400 nM | – | –

Second part, led by results:

Row | IC50 [1] | inhibition [3] | Compound | Activity [2]
10 | 850 nM | – | COc1ccc(/C=C/C=C2\SC(=O)N(CC(=O)O)C2=O)cc1 | Active
11 | – | inactive | O=C1NC(=O)/C(=C/c2ccc(/C=C/c3ccccc3)cc2)S1 | –
12 | 250 nM | – | COc1ccc(/C=C/c2ccc(/C=C3\SC(=O)N(CC(=O)O)C3=O)cc2)cc1 | Active
13 | 1050 nM | – | Cc1ccc(/C=C/C=C2\SC(=O)N(CC(=O)O)C2=O)cc1 | Active
14 | 1320 nM | – | O=C(O)CN1C(=O)S/C(=C\C=C\c2ccccc2)C1=O | Active
15 | 350 nM | – | Cc1ccc(/C=C/c2ccc(/C=C3\SC(=O)N(CC(=O)O)C3=O)cc2)cc1 | Active
16 | 70 nM | – | O=C(O)CN1C(=O)S/C(=C\c2ccc(Oc3ccccc3)cc2)C1=O | –
17 | – | 39% | Cc1ccc(/C=C/c2ccc(/C=C3\SC(=O)NC3=O)cc2)cc1 | –
18 | 2700 nM | – | O=C(O)CN1C(=O)/C(=C\c2ccc3ccccc3c2)S/C1=N\c1ccccc1 | –
19 | 270 nM | – | O=C(O)CN1C(=O)S/C(=C\c2ccc(/C=C/c3ccccc3)cc2)C1=O | Active
20 | 1250 nM | – | O=C(O)CN1C(=O)S/C(=C\c2ccc(/C=C/c3ccc(C(F)(F)F)cc3)cc2)C1=O | Active

Source: ChEMBL document CHEMBL1795263, “Identification of 5-arylidene-4-thiazolidinone derivatives endowed with dual activity as aldose reductase inhibitors and antioxidant agents for the treatment of diabetic complications” (Eur J Med Chem, 2011)
